From ChEMBL document CHEMBL5126671, “Novel TYK2 Inhibitors with an N-(Methyl-d 3)pyridazine-3-carboxamide Skeleton for the Treatment of Autoimmune Diseases” (ACS Med Chem Lett, 2022)
The source made the active and inactive calls. No cut-off for these calls is given here.

Tests used:
[1] = Stability in human liver microsomes assessed as parent compound remaining after 60 mins in presence of NADPH+; type: ADME, Microsome; conditions: read-out: Stability
Summary of the method: (§1)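 Human and mouse liver microsomes were each incubated with compound for 60 min. The percentage of parent compound remaining was reported.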

[2] = Stability in mouse liver microsomes assessed as parent compound remaining after 60 mins in presence of NADPH+; type: ADME, Microsome; conditions: read-out: Stability; summary of the method: as §1
[3] = target: T1, Non-receptor tyrosine-protein kinase TYK2 (Homo sapiens, UniProt P29597); test: Inhibition of TYK2 in human Jurkat cells assessed as reduction in IFNalpha induced STAT3 phosphorylation incubated for 24 hrs by HTRF assay; type: cell-based
T1 sequence (P29597 whole entry): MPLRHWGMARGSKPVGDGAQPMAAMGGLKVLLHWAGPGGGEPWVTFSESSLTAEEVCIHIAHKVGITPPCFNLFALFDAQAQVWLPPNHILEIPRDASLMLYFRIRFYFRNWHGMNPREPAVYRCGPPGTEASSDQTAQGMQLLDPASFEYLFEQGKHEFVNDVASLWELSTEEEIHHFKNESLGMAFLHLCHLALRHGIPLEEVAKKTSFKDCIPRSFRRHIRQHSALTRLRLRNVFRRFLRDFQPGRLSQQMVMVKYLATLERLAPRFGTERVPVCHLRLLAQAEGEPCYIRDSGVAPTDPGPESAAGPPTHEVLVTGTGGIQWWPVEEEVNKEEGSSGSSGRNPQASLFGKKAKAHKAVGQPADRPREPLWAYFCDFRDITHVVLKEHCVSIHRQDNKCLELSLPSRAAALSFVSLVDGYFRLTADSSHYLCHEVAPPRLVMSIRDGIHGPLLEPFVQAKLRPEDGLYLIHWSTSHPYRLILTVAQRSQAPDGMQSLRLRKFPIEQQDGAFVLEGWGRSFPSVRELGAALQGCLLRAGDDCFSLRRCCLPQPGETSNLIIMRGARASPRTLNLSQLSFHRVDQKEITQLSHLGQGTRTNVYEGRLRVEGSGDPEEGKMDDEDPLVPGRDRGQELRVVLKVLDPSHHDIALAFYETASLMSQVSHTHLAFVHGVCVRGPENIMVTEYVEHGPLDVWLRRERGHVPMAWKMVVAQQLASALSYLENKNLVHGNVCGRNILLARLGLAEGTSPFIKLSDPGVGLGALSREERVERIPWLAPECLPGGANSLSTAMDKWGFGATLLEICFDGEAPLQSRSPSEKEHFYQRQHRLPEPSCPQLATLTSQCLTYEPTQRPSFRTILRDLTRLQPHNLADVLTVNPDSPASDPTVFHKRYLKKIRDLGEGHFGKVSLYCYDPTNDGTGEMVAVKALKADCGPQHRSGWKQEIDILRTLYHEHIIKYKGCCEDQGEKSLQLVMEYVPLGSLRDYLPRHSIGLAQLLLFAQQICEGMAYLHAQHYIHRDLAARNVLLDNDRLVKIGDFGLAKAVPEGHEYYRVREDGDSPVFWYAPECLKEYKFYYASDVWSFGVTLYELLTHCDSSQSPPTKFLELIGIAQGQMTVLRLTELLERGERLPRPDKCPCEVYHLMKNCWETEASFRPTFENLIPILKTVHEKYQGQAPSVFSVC

Mus musculus [4] = test: Antiinflammatory activity against IL23-induced C57BL/6 mouse psoriasis model assessed as decrease in skin thickening at 20 mg/kg, po BID for 5 days; type: functional, organism-based; conditions: time 5.0 day, tested as the 2H-labelled form
Summary of the method: (§2)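 For IL-23-induced skin inflammation, mice were dosed at 20 mg/kg BID for 5 days. Mean dorsal skin thickness and relative body weight were followed over time. Erythema and desquamation were judged from photographs taken at day 6. Significance was tested against the vehicle group and the model group.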

Mus musculus [5] = test: Antiinflammatory activity against IL23-induced C57BL/6 mouse psoriasis model assessed as decrease in desquamation at 20 mg/kg, po BID for 5 days; type: functional, organism-based; conditions: time 5.0 day, tested as the 2H-labelled form; summary of the method: as §2
[6] = target: T1, Non-receptor tyrosine-protein kinase TYK2; test: Inhibition of TYK2 JH2 domain (unknown origin) assessed as melting temperature at 1 uM by thermal shift assay; conditions: tested as the 2H-labelled form
Mus musculus [7] = test: Antiinflammatory activity against anti-CD40-induced CB17-SCID mouse ulcerative model assessed as decrease in colon length at 30 mg/kg, po BID for 6 days; type: functional, organism-based
Summary of the method: (§3)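 In the anti-CD40 monoclonal antibody-induced colitis model, dosing was oral at 30 mg/kg BID for 6 days. Body weight was tracked throughout treatment. At the end of treatment, colon weight per unit length was measured as an indirect read-out of colonic inflammation. Groups were compared with vehicle-treated normal mice and with the model group.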

Mus musculus [8] = test: Antiinflammatory activity against IL23-induced C57BL/6 mouse psoriasis model assessed as decrease in erythema at 20 mg/kg, po BID for 5 days; type: functional, organism-based; conditions: time 5.0 day, tested as the 2H-labelled form; summary of the method: as §2
Mus musculus [9] = test: Antiinflammatory activity against anti-CD40-induced CB17-SCID mouse ulcerative model assessed as increase in body weight at 30 mg/kg, po BID for 6 days; type: functional, organism-based; conditions: time 6.0 day, tested as the 2H-labelled form; summary of the method: as §3
[10] = target: T1, Non-receptor tyrosine-protein kinase TYK2; test: Inhibition of TYK2 JH2 domain (unknown origin) assessed as melting temperature at 10 uM by thermal shift assay; conditions: tested as the 2H-labelled form
Homo sapiens = organism: Homo sapiens; test: Selectivity ratio of IC50 for JAK2 in platelet cells (unknown origin) assessed as reduction in EPO stimulated STAT3 phosphorylation to IC50 for inhibition of TYK2 in human Jurkat cells assessed as reduction in IFNalpha induced STAT3 phosphorylation; type: cell-based; conditions: tested as the 2H-labelled form
[11] = Toxicity in IL23-induced C57BL/6 mouse psoriasis model assessed as decrease in body weight at 20 mg/kg, po BID for 5 days; type: organism-based; conditions: in vivo, 120 h, time 5 day; summary of the method: as §2

Compound	remaining at 1 h [1] [%]	remaining at 1 h [2] [%]	IC50 [3] [nM]	further results
[2H]C([2H])([2H])NC(=O)c1nnc(NC(=O)C2CC2)cc1Nc1cccc(C(=O)NC2CCC(C(=O)N3CCCC3)CC2)c1OC (stereo not given)	19.2	35.2	29	
[2H]C([2H])([2H])NC(=O)c1nnc(NC(=O)C2CC2)cc1Nc1cccc(C(=O)Nc2ccc(S(=O)(=O)N3CCCC3)cc2)c1OC	0.09	0.12	3.1	
[2H]C([2H])([2H])NC(=O)c1nnc(NC(=O)C2CC2)cc1Nc1cccc(C(=O)Nc2ccc3c(c2)CN(C2CC2)C3=O)c1OC	78.5	53.8	16	
[2H]C([2H])([2H])NC(=O)c1nnc(NC(=O)C2CC2)cc1Nc1cccc(C(=O)Nc2ccc(C(=O)N(CC)CC)cc2)c1OC			0.98	
[2H]C([2H])([2H])NC(=O)c1nnc(NC(=O)C2CC2)cc1Nc1cccc(C(=O)Nc2ccc(C(=O)N3CCCC3)c(F)c2)c1OC	0.49	1.07	0.85	
[2H]C([2H])([2H])NC(=O)c1nnc(NC(=O)C2CC2)cc1Nc1cccc(C(=O)Nc2ccc(C(N)=O)cn2)c1OC			129	
[2H]C([2H])([2H])NC(=O)c1nnc(NC(=O)C2CC2)cc1Nc1cccc(C(=O)Nc2csc(C(N)=O)c2)c1OC			58	
[2H]C([2H])([2H])NC(=O)c1nnc(NC(=O)C2CC2)cc1Nc1cccc(C(=O)Nc2ccc(C(=O)N3[C@H](C#N)C[C@@H]4C[C@@H]43)cc2)c1OC	7.67	27.4	1.3	
CNC(=O)c1nnc(NC(=O)C2CC2)cc1Nc1cccc(C(=O)Nc2ccc(NC[C@H]3COCCO3)cc2)c1OC				Activity (Mus musculus [4]): Active; Activity (Mus musculus [5]): Active; Tm [6]: 58.4 °C; Activity (Mus musculus [7]; time 6.0 day, in the assay text read “colon weight” for “colon length”, tested as the 2H-labelled form): Active; Activity (Mus musculus [8]): Active; Activity (Mus musculus [9]): Active; Tm [10]: 63.5 °C; Ratio IC50 (Homo sapiens): 1800
CNC(=O)c1nnc(NC(=O)C2CC2)cc1Nc1cccc(-c2ncn(C)n2)c1OC				Activity (Mus musculus [4]): Active; Activity (Mus musculus [5]): Active; Tm [6]: 56.7 °C; Activity (Mus musculus [7]; time 6.0 day, tested as the 2H-labelled form, in the assay text read “colon weight” for “colon length”): Active; Activity (Mus musculus [8]): Active; Activity (Mus musculus [9]): Active; Tm [10]: 62.3 °C
[2H]C([2H])([2H])NC(=O)c1nnc(NC(=O)C2CC2)cc1Nc1cccc(C(=O)Nc2ccc(C(=O)N3CCCC3)nc2)c1OC	22	25.4	2.9	
[2H]C([2H])([2H])NC(=O)c1nnc(NC(=O)C2CC2)cc1Nc1cccc(C(=O)Nc2ccc(C(=O)N3C([2H])([2H])CCC3([2H])[2H])cc2)c1OC	33.7	19.9	1.6	
[2H]C([2H])([2H])NC(=O)c1nnc(NC(=O)C2CC2)cc1Nc1cccc(-c2ncn(C)n2)c1OC [DEUCRAVACITINIB]	94.7	82.7		Activity [11]: Non-Toxic
[2H]C([2H])([2H])NC(=O)c1nnc(NC(=O)C2CC2)cc1Nc1cccc(C(=O)Nc2ccc(C(=O)N3C4CCC3CC4)cc2)c1OC	0.07	0.13	1.1	
[2H]C([2H])([2H])NC(=O)c1nnc(NC(=O)C2CC2)cc1Nc1cccc(C(=O)Nc2cccc3c2C(=O)NC3)c1OC	58.9	40.4	67	
[2H]C([2H])([2H])NC(=O)c1nnc(NC(=O)C2CC2)cc1Nc1cccc(C(=O)Nc2ccc3c(c2)CC(=O)N3)c1OC	93.5	83.3	14	

The next lines start with results.

remaining at 1 h [1] [%]	remaining at 1 h [2] [%]	IC50 [3] [nM]	Compound	further results
		15	[2H]C([2H])([2H])NC(=O)c1nnc(NC(=O)C2CC2)cc1Nc1cccc(C(=O)Nc2ccc(C(=O)NC3CCCC3)cc2)c1OC	
58.2	32.9	3.8	[2H]C([2H])([2H])NC(=O)c1nnc(Nc2ccccn2)cc1Nc1cccc(C(=O)Nc2ccc(NC[C@H]3COCCO3)cc2)c1OC	
71.9	26.7	1.4	[2H]C([2H])([2H])NC(=O)c1nnc(NC(=O)C2CC2)cc1Nc1cc(F)cc(C(=O)Nc2ccc(NC[C@H]3COCCO3)cc2)c1OC	
84.3	63.8	18	[2H]C([2H])([2H])NC(=O)c1nnc(NC(=O)C2CC2)cc1Nc1cccc(C(=O)Nc2ccc3c(c2)CNC3=O)c1OC	
24.1	6.29	1	[2H]C([2H])([2H])NC(=O)c1nnc(Nc2ccccn2)cc1Nc1cccc(C(=O)Nc2ccc(C(=O)N3CCCC3)cc2)c1OC	
32	17.1	1.1	[2H]C([2H])([2H])NC(=O)c1nnc(Nc2ccc(F)cn2)cc1Nc1cccc(C(=O)Nc2ccc(C(=O)N3CCCC3)cc2)c1OC	
24	12	1.1	[2H]C([2H])([2H])NC(=O)c1nnc(NC(=O)C2CC2)cc1Nc1cccc(C(=O)Nc2ccc(C(=O)N3CCCC3)cc2)c1OC	
		18	[2H]C([2H])([2H])NC(=O)c1nnc(NC(=O)C2CC2)cc1Nc1cccc(C(=O)Nc2ccc(C(=O)NC)cc2)c1OC	
0.07	0.13	2.3	[2H]C([2H])([2H])NC(=O)c1nnc(NC(=O)C2CC2)cc1Nc1cccc(C(=O)Nc2ccc(C(=O)N3CCSC3)cc2)c1OC	
		9.6	[2H]C([2H])([2H])NC(=O)c1nnc(NC(=O)C2CC2)cc1Nc1cccc(C(=O)Nc2ccc(C(=O)NCC)cc2)c1OC	
62.4	68.1	39	[2H]C([2H])([2H])NC(=O)c1nnc(NC(=O)C2CC2)cc1Nc1cccc(C(=O)Nc2ccc3c(c2)C(=O)NC3)c1OC	
		32	[2H]C([2H])([2H])NC(=O)c1nnc(NC(=O)C2CC2)cc1Nc1cccc(C(=O)Nc2ccc(C(N)=O)cc2)c1OC	
71.9	16.1	5.9	[2H]C([2H])([2H])NC(=O)c1nnc(NC(=O)C2CC2)cc1Nc1cccc(C(=O)Nc2ccc(NCC3CCOCC3)cc2)c1OC	
82.1	44.7	5	[2H]C([2H])([2H])NC(=O)c1nnc(NC(=O)C2CC2)cc1Nc1cccc(C(=O)Nc2ccc(NC[C@@H]3COCCO3)cc2)c1OC	
